In assay [1] the target is T1, Pancreatic alpha-amylase (Homo sapiens, UniProt P04746).
T1 sequence (P04746 whole entry): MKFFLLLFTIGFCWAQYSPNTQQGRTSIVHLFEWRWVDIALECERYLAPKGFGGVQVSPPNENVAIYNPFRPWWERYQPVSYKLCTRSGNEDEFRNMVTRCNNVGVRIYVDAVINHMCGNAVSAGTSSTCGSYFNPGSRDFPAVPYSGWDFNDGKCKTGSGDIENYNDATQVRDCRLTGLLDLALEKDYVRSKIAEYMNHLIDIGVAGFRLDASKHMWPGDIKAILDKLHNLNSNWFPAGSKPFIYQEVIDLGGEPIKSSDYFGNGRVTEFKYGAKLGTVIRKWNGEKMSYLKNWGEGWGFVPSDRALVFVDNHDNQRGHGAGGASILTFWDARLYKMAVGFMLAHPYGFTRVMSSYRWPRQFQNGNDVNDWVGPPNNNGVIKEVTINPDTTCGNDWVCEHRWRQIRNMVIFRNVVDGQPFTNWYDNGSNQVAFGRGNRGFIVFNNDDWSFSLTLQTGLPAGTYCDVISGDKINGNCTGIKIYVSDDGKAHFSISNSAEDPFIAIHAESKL
As to the kind of experiment: Inhibition of human pancreatic alpha-amylase assessed as hydrolysis of G3F by Dixon plot analysis.

In assay [2] the target is T2, Pancreatic alpha-amylase (Homo sapiens) (UniProt P04746).
T2 sequence (whole entry): T1 sequence (P04746 whole entry)
As to the kind of experiment: Inhibition of human pancreatic alpha-amylase using CNPG3 as substrate at 50 mM by spectrophotometric analysis in presence of 20 mM MeG2F as donor compound and 50 mM 5FIdoF as acceptor compound relative to control.

Assay [3] has as its target T1, Pancreatic alpha-amylase. As to the kind of experiment: Competitive inhibition of human pancreatic alpha-amylase by double reciprocal plot analysis.
Assay [4] in a line: Inhibition of Escherichia coli MurC ligase after 15 mins by Malachite green assay.
Assay [5] deals with T3, Alpha-amylase 1A (Homo sapiens, UniProt P0DUB6).
T3 sequence (P0DUB6 whole entry): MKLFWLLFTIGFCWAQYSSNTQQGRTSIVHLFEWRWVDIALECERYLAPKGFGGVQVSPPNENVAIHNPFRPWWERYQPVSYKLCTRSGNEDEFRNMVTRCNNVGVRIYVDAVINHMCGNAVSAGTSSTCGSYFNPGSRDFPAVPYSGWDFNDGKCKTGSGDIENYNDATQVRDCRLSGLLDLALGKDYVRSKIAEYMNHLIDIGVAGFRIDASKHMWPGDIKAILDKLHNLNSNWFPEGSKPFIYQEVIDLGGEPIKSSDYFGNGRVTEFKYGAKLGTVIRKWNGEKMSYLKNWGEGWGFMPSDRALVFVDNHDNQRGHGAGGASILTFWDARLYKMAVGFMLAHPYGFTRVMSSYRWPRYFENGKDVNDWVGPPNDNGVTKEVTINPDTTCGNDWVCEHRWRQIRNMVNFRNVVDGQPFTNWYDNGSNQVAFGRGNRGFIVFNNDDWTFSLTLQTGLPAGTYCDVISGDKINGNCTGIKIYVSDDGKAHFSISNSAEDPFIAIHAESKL
Nature of the assay: Inhibition of human salivary alpha-amylase using GalG2CNP as substrate by UV-Vis spectrophotometric analysis. The conditions noted are these: read-out: IC50.

Assay [6] concerns the target T4, Alpha-amylase 1A (Homo sapiens) (UniProt P0DUB6).
T4 sequence (whole entry): T3 sequence (P0DUB6 whole entry)
Nature of the assay: Potency index, ratio of BAS 04880564 IC50 to compound IC50 for human salivary alpha-amylase.

The target of assay [7] is T1, Pancreatic alpha-amylase. Nature of the assay: Inhibition of human pancreatic alpha-amylase.
A short description of assay [8]: Inhibition of malt alpha-amylase. To be noted: concentration not given here.
Assay [9] deals with T4, Alpha-amylase 1A (Homo sapiens). Nature of the assay: Inhibition of human salivary alpha-amylase using GalG2CNP as substrate at 200 uM by UV-Vis spectrophotometric analysis. A digest of the protocol:
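Single-concentration test at 200 μM inhibitor against human salivary α-amylase (2 nM) with GalG2CNP substrate, 50 mM MES pH 6.0 containing 5 mM Ca(OAc)2, 51.5 mM NaCl, 152 mM NaN3, 37°C. Chloronitrophenol liberation monitored continuously at 400 nm by UV-Vis spectrophotometry.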

In assay [10] the target is T3, Alpha-amylase 1A. Nature of the assay: Inhibition of human salivary alpha-amylase using rice starch as substrate after 12 mins by microplate reader analysis.

Activity calls are given as the source filed them. The rule behind the calls is not given here.

Consider `OC[C@H]1N/C(=N/O)[C@H](O)[C@@H](O)[C@@H]1O[C@H]1O[C@H](CO)[C@@H](O[C@H]2O[C@H](CO)[C@@H](O)[C@H](O)[C@H]2O)[C@H](O)[C@H]1O`, for which the Ki in [1] was 1800 µM.

On to `OCC1OC(OC2C(CO)OC(OC3C(O)C(O)C(F)OC3(F)CO)C(O)C2O)C(O)C(O)C1O` (centres undefined), for which the inhibition in assay [2] stood at 95%. In [3], `C[C@@H]1O[C@@H](O[C@@H]2CO[C@@H](Oc3c(O)cc(C4=C(O[C@@H]5O[C@@H](C)[C@H](O)[C@@H](O)[C@H]5O[C@@H]5O[C@H](COC(=O)/C=C/c6ccc(O)c(O)c6)[C@@H](O)[C@H](O)[C@H]5O[C@@H]5O[C@H](CO)[C@@H](O)[C@H](O)[C@H]5O)C(=O)c5c(O)cc(O)cc5C4)cc3O)[C@H](O)[C@H]2O)[C@H](O)[C@H](O)[C@H]1O` registered a Ki of 0.008 µM. In the case of `NS(=O)(=O)c1ccc(Nc2nc(-c3ccc(O)cc3O)cs2)cc1`, the IC50 came to 531 µM in assay [4] and 165 µM in [5]. For the same compound, the Ratio IC50 in assay [6] was 0.83. In the case of `COc1cc(/C=C/C(=O)OC[C@H]2O[C@@H](O[C@H]3[C@H](OC4=C(c5cc(O)c(O[C@@H]6OC[C@@H](O[C@@H]7O[C@@H](C)[C@H](O)[C@@H](O)[C@H]7O)[C@H](O)[C@H]6O)c(O)c5)Cc5cc(O)cc(O)c5C4=O)O[C@@H](C)[C@H](O)[C@H]3O)[C@H](O[C@@H]3O[C@H](CO)[C@@H](O)[C@H](O)[C@H]3O)[C@@H](O)[C@@H]2O)ccc1O`, the Ki in assay [3] was 6.1 µM.

Regarding `CC1OC(OC2C(CO)OC(OCC3OC(O)C(O)C(O)C3O)C(O)C2O)C(O)C(O)C1NC1C=C(CO)C(OC2OC(CO)C(OC3OC(CO)C(O)C(O)C3O)C(O)C2O)C(O)C1O` (centres undefined), the affinity in [7], expressed as Ki, was 0.012 µM. The same measure, in the same setting: with `C[C@H]1O[C@H](O[C@H]2[C@H](O)[C@@H](O)[C@@H](O)O[C@@H]2CO)[C@H](O)[C@@H](O)[C@@H]1N[C@H]1C=C(CO)[C@@H](O)[C@H](O)[C@H]1O` the figure was 0.075 µM. Regarding `CC(=O)OCC(OC(C)=O)C1OC(O)=C(O)C1=O` (centres undefined), the inhibition in assay [8] was found to be 99%. With `OC[C@H]1N/C(=N/O)[C@H](O)[C@@H](O)[C@@H]1O`, the Ki in assay [1] stood at 18000 µM. The compound `C[C@@H]1O[C@@H](O[C@@H]2CO[C@@H](Oc3c(O)cc(C4=C(O[C@@H]5O[C@@H](C)[C@H](O)[C@@H](O)[C@H]5O[C@@H]5O[C@H](COC(=O)/C=C/c6ccc(O)cc6)[C@@H](O)[C@H](O)[C@H]5O[C@@H]5O[C@H](CO)[C@@H](O)[C@H](O)[C@H]5O)C(=O)c5c(O)cc(O)cc5C4)cc3O)[C@H](O)[C@H]2O)[C@H](O)[C@H](O)[C@H]1O` returned a Ki in assay [3] of 3.6 µM. For the compound `CC1=NN(c2ccccc2)C(=O)/C1=C(/NNC(=O)c1ccccc1O)c1ccccc1`, in assay [9], the inhibition result is “inactive”. For `O=C(O[C@@H]1Cc2c(O)cc(O)cc2O[C@@H]1c1cc(O)c(O)c(O)c1)c1cc(O)c(O)c(O)c1` [EPIGALOCATECHIN GALLATE], in assay [10], the IC50 is 1400 µM.

(Values after ChEMBL document CHEMBL3616379, “From carbohydrates to drug-like fragments: Rational development of novel α-amylase inhibitors” (Bioorg Med Chem, 2015).)
